# Experimental data as given in ChEMBL document CHEMBL2062435, “Synthesis and in vitro antibacterial activity of gemifloxacin derivatives containing a substituted benzyloxime moiety” (2012).
# System: Staphylococcus epidermidis
# Assay: Antimicrobial activity against extended spectrum beta-lactamases-producing methicillin-sensitive Staphylococcus epidermidis 10-11 after 18-24 hrs by two-fold serial dilution method
# Type: functional
# Procedure, shortened: (§1)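 Agar-medium twofold serial dilution against Gram-positive and Gram-negative strains; MIC taken as the lowest compound concentration giving complete inhibition of bacterial growth after incubation at 35 °C for 18-24 h.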
row,SMILES,MIC
1,COc1ccc(CO/N=C2\CN(c3nc4c(cc3F)c(=O)c(C(=O)O)cn4C3CC3)CC2CN)c(OC)c1.CS(=O)(=O)O (racemic),4 µg/mL

# System: Pseudomonas aeruginosa
# Assay: Antimicrobial activity against Pseudomonas aeruginosa 10-12 after 18-24 hrs by two-fold serial dilution method
# Type: functional
# Procedure, shortened: as §1
row,SMILES,MIC
1,COc1ccc(CO/N=C2\CN(c3nc4c(cc3F)c(=O)c(C(=O)O)cn4C3CC3)CC2CN)c(OC)c1.CS(=O)(=O)O (racemic),0.06 µg/mL

# System: Enterococcus faecalis
# Assay: Antimicrobial activity against Enterococcus faecalis 10-5 after 18-24 hrs by two-fold serial dilution method
# Type: functional
# Procedure, shortened: as §1
row,SMILES,MIC
1,COc1ccc(CO/N=C2\CN(c3nc4c(cc3F)c(=O)c(C(=O)O)cn4C3CC3)CC2CN)c(OC)c1.CS(=O)(=O)O (racemic),0.5 µg/mL

# System: Enterococcus faecalis
# Assay: Antimicrobial activity against Enterococcus faecalis 10-6 after 18-24 hrs by two-fold serial dilution method
# Type: functional
# Procedure, shortened: as §1
row,SMILES,MIC
1,COc1ccc(CO/N=C2\CN(c3nc4c(cc3F)c(=O)c(C(=O)O)cn4C3CC3)CC2CN)c(OC)c1.CS(=O)(=O)O (racemic),4 µg/mL

# System: Staphylococcus aureus
# Assay: Antimicrobial activity against extended spectrum beta-lactamases-producing methicillin-resistant Staphylococcus aureus 10-15 after 18-24 hrs by two-fold serial dilution method
# Type: functional
# Procedure, shortened: (§2)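 Agar twofold serial dilution MIC against clinical isolates. MIC was taken as the lowest concentration giving complete inhibition of bacterial growth after incubation at 35 °C for 18-24 h.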
row,SMILES,MIC
1,COc1ccc(CO/N=C2\CN(c3nc4c(cc3F)c(=O)c(C(=O)O)cn4C3CC3)CC2CN)c(OC)c1.CS(=O)(=O)O (racemic),0.25 µg/mL

# System: Pseudomonas aeruginosa
# Assay: Antimicrobial activity against extended spectrum beta-lactamases-producing Pseudomonas aeruginosa 10-9 after 18-24 hrs by two-fold serial dilution method
# Type: functional
# Procedure, shortened: as §1
row,SMILES,MIC
1,COc1ccc(CO/N=C2\CN(c3nc4c(cc3F)c(=O)c(C(=O)O)cn4C3CC3)CC2CN)c(OC)c1.CS(=O)(=O)O (racemic),8 µg/mL

# System: Staphylococcus epidermidis
# Assay: Antimicrobial activity against extended spectrum beta-lactamases-producing methicillin-resistant Staphylococcus epidermidis 10-13 after 18-24 hrs by two-fold serial dilution method
# Type: functional
# Procedure, shortened: as §2
row,SMILES,MIC
1,COc1ccc(CO/N=C2\CN(c3nc4c(cc3F)c(=O)c(C(=O)O)cn4C3CC3)CC2CN)c(OC)c1.CS(=O)(=O)O (racemic),0.5 µg/mL

# System: Pseudomonas aeruginosa
# Assay: Antimicrobial activity against extended spectrum beta-lactamases-producing Pseudomonas aeruginosa 10-18 after 18-24 hrs by two-fold serial dilution method
# Type: functional
# Procedure, shortened: as §1
row,SMILES,MIC
1,COc1ccc(CO/N=C2\CN(c3nc4c(cc3F)c(=O)c(C(=O)O)cn4C3CC3)CC2CN)c(OC)c1.CS(=O)(=O)O (racemic),16 µg/mL

# System: Klebsiella pneumoniae
# Assay: Antimicrobial activity against extended spectrum beta-lactamases-producing Klebsiella pneumoniae 10-1 after 18-24 hrs by two-fold serial dilution method
# Type: functional
# Procedure, shortened: as §1
row,SMILES,MIC
1,COc1ccc(CO/N=C2\CN(c3nc4c(cc3F)c(=O)c(C(=O)O)cn4C3CC3)CC2CN)c(OC)c1.CS(=O)(=O)O (racemic),> 128 µg/mL

# System: Pseudomonas aeruginosa
# Assay: Antimicrobial activity against extended spectrum beta-lactamases-producing Pseudomonas aeruginosa 10-5 after 18-24 hrs by two-fold serial dilution method
# Type: functional
# Procedure, shortened: as §1
row,SMILES,MIC
1,COc1ccc(CO/N=C2\CN(c3nc4c(cc3F)c(=O)c(C(=O)O)cn4C3CC3)CC2CN)c(OC)c1.CS(=O)(=O)O (racemic),4 µg/mL

# System: Escherichia coli
# Assay: Antimicrobial activity against extended spectrum beta-lactamases-producing Escherichia coli 10-2 after 18-24 hrs by two-fold serial dilution method
# Type: functional
# Procedure, shortened: as §1
row,SMILES,MIC
1,COc1ccc(CO/N=C2\CN(c3nc4c(cc3F)c(=O)c(C(=O)O)cn4C3CC3)CC2CN)c(OC)c1.CS(=O)(=O)O (racemic),> 128 µg/mL

# System: Escherichia coli
# Assay: Antimicrobial activity against extended spectrum beta-lactamases-producing Escherichia coli 10-3 after 18-24 hrs by two-fold serial dilution method
# Type: functional
# Procedure, shortened: as §1
row,SMILES,MIC
1,COc1ccc(CO/N=C2\CN(c3nc4c(cc3F)c(=O)c(C(=O)O)cn4C3CC3)CC2CN)c(OC)c1.CS(=O)(=O)O (racemic),32 µg/mL

# System: Klebsiella pneumoniae
# Assay: Antimicrobial activity against Klebsiella pneumoniae 10-4 after 18-24 hrs by two-fold serial dilution method
# Type: functional
# Procedure, shortened: as §1
row,SMILES,MIC
1,COc1ccc(CO/N=C2\CN(c3nc4c(cc3F)c(=O)c(C(=O)O)cn4C3CC3)CC2CN)c(OC)c1.CS(=O)(=O)O (racemic),> 128 µg/mL

# System: Escherichia coli
# Assay: Antimicrobial activity against extended spectrum beta-lactamases-producing Escherichia coli 10-4 after 18-24 hrs by two-fold serial dilution method
# Type: functional
# Procedure, shortened: as §1
row,SMILES,MIC
1,COc1ccc(CO/N=C2\CN(c3nc4c(cc3F)c(=O)c(C(=O)O)cn4C3CC3)CC2CN)c(OC)c1.CS(=O)(=O)O (racemic),0.25 µg/mL

# System: Staphylococcus aureus
# Assay: Antimicrobial activity against extended spectrum beta-lactamases-producing methicillin-sensitive Staphylococcus aureus 10-13 after 18-24 hrs by two-fold serial dilution method
# Type: functional
# Procedure, shortened: as §1
row,SMILES,MIC
1,COc1ccc(CO/N=C2\CN(c3nc4c(cc3F)c(=O)c(C(=O)O)cn4C3CC3)CC2CN)c(OC)c1.CS(=O)(=O)O (racemic),1 µg/mL

# System: Enterococcus faecium
# Assay: Antimicrobial activity against Enterococcus faecium 10-9 after 18-24 hrs by two-fold serial dilution method
# Type: functional
# Procedure, shortened: as §1
row,SMILES,MIC
1,COc1ccc(CO/N=C2\CN(c3nc4c(cc3F)c(=O)c(C(=O)O)cn4C3CC3)CC2CN)c(OC)c1.CS(=O)(=O)O (racemic),8 µg/mL

# System: Staphylococcus aureus
# Assay: Antimicrobial activity against extended spectrum beta-lactamases-producing methicillin-sensitive Staphylococcus aureus 10-14 after 18-24 hrs by two-fold serial dilution method
# Type: functional
# Procedure, shortened: as §1
row,SMILES,MIC
1,COc1ccc(CO/N=C2\CN(c3nc4c(cc3F)c(=O)c(C(=O)O)cn4C3CC3)CC2CN)c(OC)c1.CS(=O)(=O)O (racemic),0.06 µg/mL

# System: Staphylococcus aureus
# Assay: Antimicrobial activity against Staphylococcus aureus ATCC […] after 18-24 hrs by two-fold serial dilution method
# Type: functional
# Procedure, shortened: as §1
row,SMILES,MIC
1,COc1ccc(CO/N=C2\CN(c3nc4c(cc3F)c(=O)c(C(=O)O)cn4C3CC3)CC2CN)c(OC)c1.CS(=O)(=O)O (racemic),0.06 µg/mL
